Assays:
Rattus norvegicus [1] = species: Rattus norvegicus; experiment: The compound was tested for enhancement of electrically induced release of [3H]GABA from rat cortical slices.; format: functional
Method in brief: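 Rat cerebral cortex slices were electrically stimulated at 2 Hz, and the increase in GABA release was measured in quadruplicate. EC150, the concentration giving a 50% increase in GABA release, came from computer-aided curve fitting. Where no EC150 was given, the value is the percent increase at 10^-4 M or 10^-5 M.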

[2] = target: Gamma-aminobutyric acid type B receptor subunit 1 (Rattus norvegicus, UniProt Q9Z0U4); experiment: Inhibition of binding of [3H]CGP-27492 to gamma-aminobutyric acid type B receptor of rat cortex.
[3] = Inhibition of [3H]5-HT binding to 5-hydroxytryptamine 1 receptor of central nervous system; settings: concentration not given here
[4] = target: Glutamate receptor ionotropic kainate (Homo sapiens) (UniProt P39086+Q16478+Q16099+Q13002+Q13003); experiment: Inhibition of [3H]kainate binding to Ionotropic glutamate receptor kainate of central nervous system; format: protein-complex assay; settings: concentration not given here
[5] = target: Histamine H2 receptor (Homo sapiens) (UniProt P25021); experiment: Inhibition of [3H]tiotidine binding to histamine 2 receptor of central nervous system; settings: concentration not given here
[6] = target: Histamine H1 receptor (Homo sapiens) (UniProt P35367); experiment: Inhibition of [3H]doxepine binding to histamine-1 receptor of central nervous system.; settings: concentration not given here
[7] = Inhibition of [3H]DCKA binding to N-methyl-D-aspartate glutamate receptor 1 of central nervous system; settings: concentration not given here
[8] = target: Glutamate receptor ionotropic AMPA (Homo sapiens) (UniProt P48058+P42263+P42262+P42261); experiment: Inhibition of [3H]-AMPA binding to Quisqualate receptor of central nervous system; format: protein-complex assay; settings: concentration not given here
Rattus norvegicus [9] = species: Rattus norvegicus; experiment: Enhanced electrically induced release of [3H]GABA from rat cortical slices; agonist; format: functional; settings: filed as agonist
Method in brief: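 Electrically stimulated rat cerebral cortex slices at 2 Hz; [3H]GABA release measured. EC150 is the concentration giving a 50% increase in GABA release, obtained by computer-aided curve fitting. Run in quadruplicate; no standard deviations computed because curve slopes varied. Some entries are instead percent increase at a single concentration of 10^-4 or 10^-5 M.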

Gamma-aminobutyric acid type B receptor subunit 1, sequence (Q9Z0U4 whole entry): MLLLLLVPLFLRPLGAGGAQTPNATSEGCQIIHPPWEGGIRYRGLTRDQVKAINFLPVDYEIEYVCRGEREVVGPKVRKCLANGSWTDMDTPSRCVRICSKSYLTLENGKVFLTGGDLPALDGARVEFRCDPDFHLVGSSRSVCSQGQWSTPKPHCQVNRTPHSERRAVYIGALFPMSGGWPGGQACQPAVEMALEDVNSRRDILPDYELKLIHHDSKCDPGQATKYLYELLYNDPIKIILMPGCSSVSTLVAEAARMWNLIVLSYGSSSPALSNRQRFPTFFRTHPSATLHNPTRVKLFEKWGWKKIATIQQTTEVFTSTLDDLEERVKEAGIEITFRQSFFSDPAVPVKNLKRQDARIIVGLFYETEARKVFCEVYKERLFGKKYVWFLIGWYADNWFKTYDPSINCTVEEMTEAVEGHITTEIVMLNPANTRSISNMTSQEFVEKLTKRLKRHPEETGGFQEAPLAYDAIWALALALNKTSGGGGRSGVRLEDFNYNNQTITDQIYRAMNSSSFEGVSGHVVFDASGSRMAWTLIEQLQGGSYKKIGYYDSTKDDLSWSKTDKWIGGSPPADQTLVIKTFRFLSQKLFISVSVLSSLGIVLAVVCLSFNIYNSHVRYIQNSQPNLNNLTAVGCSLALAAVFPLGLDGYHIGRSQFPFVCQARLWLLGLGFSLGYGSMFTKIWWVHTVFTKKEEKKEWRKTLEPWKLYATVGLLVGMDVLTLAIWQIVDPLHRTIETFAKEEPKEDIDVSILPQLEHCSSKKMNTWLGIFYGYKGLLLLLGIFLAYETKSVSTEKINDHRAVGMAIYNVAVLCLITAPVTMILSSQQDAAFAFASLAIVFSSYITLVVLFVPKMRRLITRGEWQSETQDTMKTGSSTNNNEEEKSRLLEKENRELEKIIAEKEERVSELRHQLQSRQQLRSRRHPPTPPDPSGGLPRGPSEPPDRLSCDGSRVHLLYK
Histamine H2 receptor (Homo sapiens), sequence (P25021 whole entry): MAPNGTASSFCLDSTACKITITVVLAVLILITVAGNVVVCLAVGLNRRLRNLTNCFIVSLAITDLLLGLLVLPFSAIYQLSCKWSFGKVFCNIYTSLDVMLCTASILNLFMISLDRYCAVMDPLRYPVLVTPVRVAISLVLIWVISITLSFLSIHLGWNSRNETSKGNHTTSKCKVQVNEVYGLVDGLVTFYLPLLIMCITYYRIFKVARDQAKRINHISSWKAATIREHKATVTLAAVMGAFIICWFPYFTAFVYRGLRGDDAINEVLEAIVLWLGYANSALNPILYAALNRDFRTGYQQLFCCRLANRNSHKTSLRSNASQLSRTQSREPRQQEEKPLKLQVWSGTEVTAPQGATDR
Histamine H1 receptor (Homo sapiens), sequence (P35367 whole entry): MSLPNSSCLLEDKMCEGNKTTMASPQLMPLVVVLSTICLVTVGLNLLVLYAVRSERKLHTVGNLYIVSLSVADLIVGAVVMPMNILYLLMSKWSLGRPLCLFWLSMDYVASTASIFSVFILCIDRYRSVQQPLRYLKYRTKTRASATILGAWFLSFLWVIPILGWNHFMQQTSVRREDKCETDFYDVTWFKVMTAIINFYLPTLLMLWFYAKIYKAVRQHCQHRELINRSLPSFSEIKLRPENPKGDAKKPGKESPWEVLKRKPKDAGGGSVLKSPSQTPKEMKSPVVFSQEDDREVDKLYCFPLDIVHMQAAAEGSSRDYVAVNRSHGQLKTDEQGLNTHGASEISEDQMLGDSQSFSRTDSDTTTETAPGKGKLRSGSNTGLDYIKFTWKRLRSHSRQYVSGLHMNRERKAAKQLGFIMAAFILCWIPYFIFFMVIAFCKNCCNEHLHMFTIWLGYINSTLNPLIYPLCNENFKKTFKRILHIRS

Q: With CCCP(=O)(O)CCCN as the compound, how does the EC150 (Rattus norvegicus [1]) read?
A: 30 µM

Q: And the IC50 [2]?
A: 16 µM

Q: Which EC150 (Rattus norvegicus [1]) does the source give for CCP(=O)(O)CCCN here?
A: 118 µM

Q: What about the IC50 [2] of the same compound?
A: 2 µM

Q: Which EC150 (Rattus norvegicus [1]) does the source give for NCCCP(=O)(O)CCc1ccccc1 here?
A: 60 µM

Q: What about the IC50 [2] of the same compound?
A: 10 µM

Q: Which results are given for CCCCOC(OCCCC)P(=O)(O)CCCN?
A: EC150 (Rattus norvegicus [1]): 300 µM; IC50 [2]: 20 µM

Q: Which EC150 (Rattus norvegicus [1]) does the source give for NCCCP(=O)(O)CC1CC1 here?
A: 53 µM

Q: And the IC50 [2]?
A: 37 µM

Q: For NCCCP(=O)(O)CC1CCCCC1, which EC150 (Rattus norvegicus [1]) is on record?
A: 3 µM

Q: And the IC50 [2]?
A: 4 µM

Q: What does the source list for NCCCP(=O)(O)CC(O)CNC(=O)c1ccccc1C(N)=O (stereo not drawn)?
A: EC150 (Rattus norvegicus [1]): 9 µM; IC50 [2]: 2 µM

Q: With NCC(O)CP(=O)(O)CC1CCCCC1 (stereo not drawn) as the compound, how does the EC150 (Rattus norvegicus [1]) read?
A: 8 µM

Q: And the IC50 [2]?
A: 5 µM

Q: With CCCCP(=O)(O)C(O)CCN (stereo not drawn) as the compound, how does the IC50 [2] read?
A: 37 µM

Q: Which results are given for NCCCP(=O)(O)Cc1ccc(F)cc1?
A: EC150 (Rattus norvegicus [1]): 10 µM; IC50 [2]: 52 µM

Q: Which results are given for NC[C@H](O)CP(=O)(O)Cc1ccccc1?
A: EC150 (Rattus norvegicus [1]): 5 µM; IC50 [2]: 5 µM

Q: Which results are given for CCCCCCP(=O)(O)CCCN?
A: EC150 (Rattus norvegicus [1]): 14 µM; IC50 [2]: 20 µM

Q: What does the source list for CC(C)CP(=O)(O)CCCN?
A: EC150 (Rattus norvegicus [1]): 98 µM; IC50 [2]: 14 µM

Q: With CCCCP(=O)(O)CC(O)(CN)c1ccc(Cl)cc1 (stereo not drawn) as the compound, how does the EC150 (Rattus norvegicus [1]) read?
A: 45 µM

Q: And the IC50 [2]?
A: 7 µM

Q: Which EC150 (Rattus norvegicus [1]) does the source give for CCCOC(OCCC)P(=O)(O)CCCN here?
A: 60 µM

Q: And the IC50 [2]?
A: 28 µM

Q: With NCCCP(=O)(O)CN as the compound, how does the EC150 (Rattus norvegicus [1]) read?
A: 2 µM

Q: And the IC50 [2]?
A: 50 µM

Q: With CCOC(OCC)P(=O)(O)CC(O)CN (stereo not drawn) as the compound, how does the EC150 (Rattus norvegicus [1]) read?
A: 9 µM

Q: And the IC50 [2]?
A: 16 µM

Q: For NCC(=O)CP(=O)(O)CC1CCCCC1, which EC150 (Rattus norvegicus [1]) is on record?
A: 5 µM

Q: What about the IC50 [2] of the same compound?
A: 50 µM

Q: For CCCCP(=O)(O)CCCN [SGS-742], which inhibition [3] is on record?
A: 2%

Q: What about the inhibition [4] of the same compound?
A: 8%

Q: And the inhibition [5]?
A: 6%

Q: What about the inhibition [6] of the same compound?
A: 7%

Q: What about the EC150 (Rattus norvegicus [1]) of the same compound?
A: 38 µM

Q: What about the inhibition [7] of the same compound?
A: 16%

Q: And the inhibition [8]?
A: 7%

Q: Which EC150 (Rattus norvegicus [1]) does the source give for NCCCP(=O)(O)CC1CCCCO1 (stereo not drawn) here?
A: 12 µM

Q: And the IC50 [2]?
A: 32 µM

Q: With CCOC(OCC)P(=O)(O)CCCN as the compound, how does the EC150 (Rattus norvegicus [1]) read?
A: 30 µM

Q: What about the IC50 [2] of the same compound?
A: 27 µM

Q: For NCCCP(=O)(O)CCC1CCCCO1 (stereo not drawn), which EC150 (Rattus norvegicus [1]) is on record?
A: 30 µM

Q: What about the IC50 [2] of the same compound?
A: 2 µM

Q: What does the source list for NCCCP(=O)(O)C(O)c1ccccc1 (stereo not drawn)?
A: EC150 (Rattus norvegicus [1]): 10 µM; IC50 [2]: 8 µM

Q: What does the source list for NCC(=O)CP(=O)(O)CC1CC1?
A: EC150 (Rattus norvegicus [1]): 3 µM; IC50 [2]: 14 µM

Q: Which EC150 (Rattus norvegicus [1]) does the source give for NCCCP(=O)(O)Cc1ccccn1 here?
A: 30 µM

Q: And the IC50 [2]?
A: 6 µM

Q: For NC[C@H](O)CP(=O)(O)CC1CCCCC1, which EC150 (Rattus norvegicus [1]) is on record?
A: 2 µM

Q: And the IC50 [2]?
A: 5 µM

Q: For NCCCP(=O)(O)c1ccccc1, which IC50 [2] is on record?
A: 126 µM

Q: For CP(=O)(O)CCCN, which EC150 (Rattus norvegicus [9]) is on record?
A: Agonist

Q: For CCOC(OCC)P(=O)(O)C[C@@H](O)CN, which EC150 (Rattus norvegicus [1]) is on record?
A: 11 µM

Q: And the IC50 [2]?
A: 12 µM

Q: Which EC150 (Rattus norvegicus [1]) does the source give for CC(C)OC(OC(C)C)P(=O)(O)CCCN here?
A: 47 µM

Q: What about the IC50 [2] of the same compound?
A: 18 µM

Q: For CCCCP(=O)(O)C(C)CCN (stereo not drawn), which EC150 (Rattus norvegicus [1]) is on record?
A: 8 µM

Q: And the IC50 [2]?
A: 341 µM

Q: With CP(=O)(O)CC(O)(CN)c1ccc(Cl)cc1 (stereo not drawn) as the compound, how does the EC150 (Rattus norvegicus [1]) read?
A: 30 µM

Q: And the IC50 [2]?
A: 6 µM

Q: With CCCCP(=O)(O)CC(=O)CN as the compound, how does the EC150 (Rattus norvegicus [1]) read?
A: 6 µM

Q: Which results are given for CCCCP(=O)(O)CC(O)CN (stereo not drawn)?
A: EC150 (Rattus norvegicus [1]): 8 µM; IC50 [2]: 29 µM

Q: Which EC150 (Rattus norvegicus [1]) does the source give for NCC(O)CP(=O)(O)Cc1ccccc1 (stereo not drawn) here?
A: 4 µM

Q: What about the IC50 [2] of the same compound?
A: 8 µM

Q: Which EC150 (Rattus norvegicus [1]) does the source give for NCCCP(=O)(O)C1CCCCO1 (stereo not drawn) here?
A: 144 µM

Q: And the IC50 [2]?
A: 39 µM

Q: With NCCC[PH](=O)O as the compound, how does the IC50 [2] read?
A: 0.005 µM

Q: And the EC150 (Rattus norvegicus [9])?
A: Agonist

Q: Which IC50 [2] does the source give for CCCCP(=O)(O)CC(C)(O)CN (stereo not drawn) here?
A: 45 µM

Q: Which EC150 (Rattus norvegicus [1]) does the source give for NC[C@@H](O)CP(=O)(O)CC1CCCCC1 here?
A: 4 µM

Q: What about the IC50 [2] of the same compound?
A: 6 µM

Q: With CCOC(OCC)P(=O)(O)CC(CN)c1ccc(Cl)cc1 (stereo not drawn) as the compound, how does the EC150 (Rattus norvegicus [1]) read?
A: 11 µM

Q: And the IC50 [2]?
A: 21 µM

Q: Which EC150 (Rattus norvegicus [1]) does the source give for CC(=O)CCP(=O)(O)CCCN here?
A: 4 µM

Q: And the IC50 [2]?
A: 1 µM

Q: Which results are given for CCCC(F)(F)P(=O)(O)CCCN?
A: EC150 (Rattus norvegicus [1]): 115 µM; IC50 [2]: 22 µM

Q: What does the source list for NCCCP(=O)(O)C1CCCO1 (stereo not drawn)?
A: EC150 (Rattus norvegicus [1]): 89 µM; IC50 [2]: 34 µM

Q: With CCCC(O)P(=O)(O)CCCN (stereo not drawn) as the compound, how does the EC150 (Rattus norvegicus [1]) read?
A: 44 µM

Q: And the IC50 [2]?
A: 18 µM

Q: With NCCCP(=O)(O)CCC1CCCCC1 as the compound, how does the EC150 (Rattus norvegicus [1]) read?
A: 13 µM

Q: What about the IC50 [2] of the same compound?
A: 2 µM

Q: With NCCCP(=O)(O)Cc1ccccc1 as the compound, how does the EC150 (Rattus norvegicus [1]) read?
A: 5 µM

Q: And the IC50 [2]?
A: 10 µM

Q: With CC(C)(C)P(=O)(O)CCCN as the compound, how does the IC50 [2] read?
A: 73 µM

Q: With NC[C@@H](O)CP(=O)(O)Cc1ccccc1 as the compound, how does the EC150 (Rattus norvegicus [1]) read?
A: 11 µM

Q: And the IC50 [2]?
A: 32 µM

Q: With CP(=O)(O)CC(CN)c1ccc(Cl)cc1 (stereo not drawn) as the compound, how does the EC150 (Rattus norvegicus [1]) read?
A: 28 µM

Q: And the IC50 [2]?
A: 9 µM

Q: Which IC50 [2] does the source give for NCCCP(=O)(O)CCCN here?
A: 29 µM

Reference: ChEMBL document CHEMBL1128522, “Phosphinic acid analogues of GABA. 2. Selective, orally active GABAB antagonists” (J Med Chem, 1995)
